Reference: PubChem BioAssay
Calls of active or inactive are those of the source.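 How the source made its calls, unless noted: active means Her2 level under about 52% in both replicate screens, with viability over 70% of control (limit read from the data); inconclusive means Her2 under the limit in one screen only, or viability under 70%; inactive means Her2 level above the set limit.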

What was measured:
[1] = Her2 expression decrease, cell viability multiplex – SKBR3 breast tumor cells, AlphaScreen, ATP viability, primary screen (AID 461); settings: SKBR3 Her2 protein level, 18-24 h, measured here: SKBR3 viability, ATP luminescence, at 10 µM;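 on Her2 level: lower value means less Her2 protein in the cells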;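 on viability: percent of carrier control wells set as 100% viability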
[2] = target: Receptor tyrosine-protein kinase erbB-2 (Homo sapiens) (UniProt P04626); assay: as above; settings: 18-24 h, at 10 µM, stronger effect = lower value
[3] = reduced viability of SK-BR-3 breast cancer cells – cell-based, 24 h, human, pilot screen (AID 572;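 active means viability at or below 10% of carrier control in both of two separate runs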;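 further: compound exposure lasted between 18 and 24 h rather than exactly 24 h; 100% = carrier-treated control wells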); settings: SK-BR-3 viability, CellTiter-Glo luminescence, at 10 µM, stronger effect = lower value
[4] = HUVEC growth inhibition – cell-based, human, primary screen (AID 575;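 active means viability at or below 30% in both replicate assays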;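 further: 100% = median of untreated cell wells with 0.1% DMSO on each plate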); settings: HUVEC proliferation, CellTiter-Glo luminescence, 72 h; at 10 µM; stronger effect = lower value
Summary of the method: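 Assay system: primary human umbilical vein endothelial cells / Buffer or medium: endothelial basal medium with 2% FBS plus growth supplements / Compound dosing: one dose, 10 µM final, 0.1% DMSO / Timing: 72 h treatment at 37 °C / Signal: CTG luminescence / Benchmarks: 32 DMSO-only cell-control wells (high), 32 MePR drug-control wells (low) per plate / Plate: collagen-coated 384-well format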

[5] = H69AR cell proliferation blockers – human, duplicate replicates, primary screen (AID 580;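 active means viability at or under a set limit in both replicates, limit being median viability minus 3 SD, cut at about 48% in these data, passing the limit was not always enough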;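 further: 100% = mean luminescence of untreated wells and 0% = no signal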); settings: H69AR lung tumor cells viability, ATP luminescence, 72 h; at 10 µM; stronger effect = lower value
[6] = MRP1 drug-resistance reversers in H69AR cells – cell-based, doxorubicin co-treatment, pilot screen (AID 601;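 active means viability loss from added drug above about 55%, and viability with drug at most 40%, in both replicates, limit read from the data, passing the limit was not always enough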); settings: CellTiter-Glo, 72 h, at 10 µM; for differential viability (reversal): stronger effect = higher value
[7] = yeast transport mutant growth inhibition pilot in 384-well plates, post-Golgi transport modulator project (AID 636; in the data active means inhibition above about 31%); settings: absorbance 615 nm, about 18 h, stronger effect = higher value
[8] = growth suppression of yeast trafficking mutant, preliminary HTS, modulators of trafficking downstream of Golgi apparatus project, 1536-format plate, OD 615 nm (AID 637; in the data active means inhibition above about 30%); settings: yeast transport mutant growth, absorbance 615 nm, 18 h; stronger effect = higher value
[9] = H69AR cells + 2 uM doxorubicin, measured here: viability with 2 uM doxorubicin, stronger effect = lower value
[10] = H69AR cells, compound alone cytotoxicity

Receptor tyrosine-protein kinase erbB-2 (Homo sapiens), sequence (P04626 whole entry, looked up): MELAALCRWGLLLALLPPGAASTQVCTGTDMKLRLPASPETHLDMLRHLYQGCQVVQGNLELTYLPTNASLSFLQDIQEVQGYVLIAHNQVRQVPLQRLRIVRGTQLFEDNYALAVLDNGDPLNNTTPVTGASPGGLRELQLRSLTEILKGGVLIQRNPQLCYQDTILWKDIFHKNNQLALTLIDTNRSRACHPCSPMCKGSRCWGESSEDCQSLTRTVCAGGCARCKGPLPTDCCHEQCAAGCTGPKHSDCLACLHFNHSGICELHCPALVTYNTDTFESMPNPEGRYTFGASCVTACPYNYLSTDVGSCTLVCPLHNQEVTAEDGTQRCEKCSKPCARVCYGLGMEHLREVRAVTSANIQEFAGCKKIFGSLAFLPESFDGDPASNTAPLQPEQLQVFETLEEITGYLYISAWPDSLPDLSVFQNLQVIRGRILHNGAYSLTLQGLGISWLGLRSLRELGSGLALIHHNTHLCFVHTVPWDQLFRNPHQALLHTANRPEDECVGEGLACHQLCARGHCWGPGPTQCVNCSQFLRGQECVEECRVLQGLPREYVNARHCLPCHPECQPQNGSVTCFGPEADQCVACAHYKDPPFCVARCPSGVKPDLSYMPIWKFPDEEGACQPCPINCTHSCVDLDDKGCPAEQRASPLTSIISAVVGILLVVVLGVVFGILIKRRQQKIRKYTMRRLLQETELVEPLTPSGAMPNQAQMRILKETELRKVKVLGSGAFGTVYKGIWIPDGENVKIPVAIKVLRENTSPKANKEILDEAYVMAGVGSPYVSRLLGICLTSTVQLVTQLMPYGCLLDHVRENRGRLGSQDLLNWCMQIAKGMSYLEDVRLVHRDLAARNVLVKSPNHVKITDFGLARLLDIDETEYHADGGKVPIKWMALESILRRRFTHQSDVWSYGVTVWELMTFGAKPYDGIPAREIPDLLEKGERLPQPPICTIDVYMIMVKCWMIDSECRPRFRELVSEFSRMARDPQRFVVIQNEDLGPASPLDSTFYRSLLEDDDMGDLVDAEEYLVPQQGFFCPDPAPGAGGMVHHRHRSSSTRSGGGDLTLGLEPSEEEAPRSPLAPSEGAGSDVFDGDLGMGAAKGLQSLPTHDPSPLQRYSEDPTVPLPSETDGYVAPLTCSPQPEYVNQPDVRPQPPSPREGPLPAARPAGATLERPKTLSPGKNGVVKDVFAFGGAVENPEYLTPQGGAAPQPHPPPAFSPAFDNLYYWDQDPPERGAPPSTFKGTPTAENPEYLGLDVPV

Compound | viability [1] [%] | Her2 level [2] | viability [3] | viability [4] | viability [5] | differential viability (reversal) ([6]; H69AR cells + 2 uM doxorubicin) | viability [6, 9] [%] | viability [6, 10] [%] | inhibition [7] | inhibition [8]
CCOC(=O)N1CCN(C(=O)C2CC(=O)N(Cc3ccc(OC)cc3)C2)CC1 (stereo not given) | 96.5 | 91% (inactive) | 96.5% (inactive) | 112% (inactive) | 93.3% (inactive) | -3.47% (inactive) | 96.8 | 93.3 | -4.34% (inactive) | -1.45% (inactive)
Cc1ccc(-c2nc(=S)c3c(n2Cc2ccco2)CCCC3)cc1 | 79 | 79% (inactive) | 79% (inactive) | 86.9% (inactive) | 10.3% (active) | -0.31% (inactive) | 10.6 | 10.3 | -1.47% (inactive) | -5.32% (inactive)
CC(=O)C1=C(O)C(=O)N(c2ccc(C(=O)O)cc2)C1c1ccccc1 (stereo not given) | 107 | 89% (inactive) | 107% (inactive) | 117% (inactive) | 102% (inactive) | 5.88% (inactive) | 95.7 | 102 | -0.66% (inactive) | 1.8% (inactive)
O=C(COC(=O)c1cncc(Br)c1)NCCC1=CCCCC1 | 93.5 | 93% (inactive) | 93.5% (inactive) | 101% (inactive) | 97.5% (inactive) | 9.04% (inactive) | 88.4 | 97.5 | -1.28% (inactive) | -1.33% (inactive)
COc1cc(S(=O)(=O)NC2CCCCC2)ccc1Cl | 94.5 | 84.5% (inactive) | 94.5% (inactive) | 82.3% (inactive) | 92.7% (inactive) | 7.43% (inactive) | 85.3 | 92.7 | -3.95% (inactive) | -2.7% (inactive)
CCOC(=O)c1c(C)oc2ccc(OCC(=O)N(CC)CC)cc12 | 85.5 | 85% (inactive) | 85.5% (inactive) | 101% (inactive) | 101% (inactive) | 3.73% (inactive) | 97.2 | 101 | -5.26% (inactive) | -0.32% (inactive)
CN1CCN(C(=O)CCC(=O)c2ccc(F)cc2)CC1 | 114 | 79.5% (inactive) | 114% (inactive) | 96.4% (inactive) | 94.8% (inactive) | 7.6% (inactive) | 87.2 | 94.8 | -8.53% (inactive) | -3.77% (inactive)
CCOC(=O)N1CCN(C(=O)Cn2ncn3nc(-c4cccs4)cc3c2=O)CC1 | 97 | 136% (inactive) | 97% (inactive) | 111% (inactive) | 90.9% (inactive) | -9.68% (inactive) | 101 | 90.9 | 1.71% (inactive) | 0.33% (inactive)
COc1ccc(C2CC(=O)c3c(C)nc(N4CCN(c5ccccc5)CC4)nc3C2)cc1 (stereo not given) | 90 | 88% (inactive) | 90% (inactive) | 98.5% (inactive) | 97.3% (inactive) | 19% (inactive) | 78.3 | 97.3 | 0.79% (inactive) | -5.9% (inactive)
CC(C)(C)C(=O)CNS(=O)(=O)c1ccc(S(=O)(=O)NC2CCCC2)cc1 | 104 | 92% (inactive) | 104% (inactive) | 115% (inactive) | 98.8% (inactive) | 11.2% (inactive) | 87.6 | 98.8 | -3.56% (inactive) | 1.9% (inactive)
Cc1cc(C(=O)NCc2ccc(S(N)(=O)=O)cc2)cs1 | 84.5 | 87.5% (inactive) | 84.5% (inactive) | 105% (inactive) | 104% (inactive) | 13% (inactive) | 90.7 | 104 | -5.73% (inactive) | 4.1% (inactive)
COc1cccc(CNc2nc3nc(C)c(Cl)c(C)n3n2)c1 | 86.5 | 99.5% (inactive) | 86.5% (inactive) | 95.1% (inactive) | 83.6% (inactive) | 0.33% (inactive) | 83.3 | 83.6 | -4.93% (inactive) | -2.38% (inactive)
O=C(NCc1ccccc1)C1CCCN1S(=O)(=O)c1cccc2cccnc12 (stereo not given) | 94 | 99.5% (inactive) | 94% (inactive) | 93% (inactive) | 110% (inactive) | 15.6% (inactive) | 94.4 | 110 | -0.53% (inactive) | -0.98% (inactive)
O=C(CN1CCN(Cc2ccc3c(c2)OCO3)CC1)Nc1ccc2c(c1)OCCO2 | 97 | 89.5% (inactive) | 97% (inactive) | 93.8% (inactive) | 94.4% (inactive) | 16.4% (inactive) | 78 | 94.4 | -2.43% (inactive) | -1.27% (inactive)
Cc1ccc(Cn2c(NCCc3ccccc3)nc3c2c(=O)n(C)c(=O)n3C)cc1 | 82.5 | 75% (inactive) | 82.5% (inactive) | 73.5% (inactive) | 91.9% (inactive) | 3.77% (inactive) | 88.1 | 91.9 | -10% (inactive) | -2.7% (inactive)
